Results taken from ChEMBL document CHEMBL4428107 (Bioorg Med Chem, 2016).
pIC50: −log10 of the molar value. “And” between values parts separate entries of the source, which are not always exact repeats. Equal values may be shown once. The source made the active and inactive calls. No cut-off for these calls is given here.

Tests used:
Histone deacetylase 8 = Histone deacetylase 8 (Homo sapiens, UniProt Q9BY41); test: Inhibition of recombinant full length C-terminal His-tagged human HDAC8 expressed in baculovirus expression system using fluorogenic substrate by fluorescence assay
Summary of the method: (§1)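 Outsourced HDAC isozyme panel run under proprietary protocols. Each compound was tested at 10 μM and 5 μM, using Class 2a HDAC substrate at 2 μM, with fluorescence read-out. […] IC50 range was bracketed from % inhibition at the two concentrations.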

HCT-116 = test: Antiproliferative activity against human HCT116 cells assessed as reduction in cell viability after 72 hrs by MTS-PMS assay; type: functional
Summary of the method: (§2)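 MTS-PMS viability test. Cells were seeded at 3,000/well and left 24 h at 37 °C, 5% CO2, then exposed to compound for 72 h. Screening was at 50 μM for HCT116 and MCF-7 and […], with final DMSO ≤1%. MTS:PMS was mixed 20:1, added for 3 h, and absorbance read at 490 nm. At least two independent runs were done, each in triplicate.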

[1] = Immunomodulatory activity in human TALL-104 cells assessed as effect on degranulation by measuring augmentation of CD3-stimulated anti-LAMP fluorescence at 100 uM preincubated for 30 mins followed by anti-LAMP addition and incubated for 50 mins in the dark by flow cytometric analysis relative to control; type: functional
Histone deacetylase 11 = Histone deacetylase 11 (Homo sapiens, UniProt Q96DB2); test: Inhibition of full length recombinant human HDAC11 expressed in baculovirus expression system using fluorogenic substrate by fluorescence assay; summary of the method: as §1
HuT78 = test: Antiproliferative activity against human HUT78 cells assessed as reduction in cell viability after 70 hrs by Quanti-blue assay; type: functional
Summary of the method: (§3)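 Quanti-Blue viability kit. HuT-78 and Molt-4 cells were grown in RPMI-1640 and seeded at 10^5 cells/mL. Compounds were screened at 50 μM for 70 h, with detection reagent present for the final 2 h. Fluorescence was read at ex 530/em 590 nm. IC50 from dose-response came from linear regression. Three independent runs.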

MOLT-4 = test: Antiproliferative activity against human MOLT4 cells assessed as reduction in cell viability after 70 hrs by Quanti-blue assay; type: functional; summary of the method: as §3
[2] = biological target: Polyamine deacetylase HDAC10 (Homo sapiens, UniProt Q969S8); test: Inhibition of recombinant N-terminal FLAG-tagged human HDAC10 (2 to 631 residues) expressed in baculovirus expression system using fluorogenic substrate by fluorescence assay
Summary of the method: (§4)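 Outsourced HDAC isozyme panel run under proprietary protocols. Each compound was tested at 10 μM and 5 μM, using HDAC substrate 3 at 10 μM, with fluorescence read-out. […] IC50 range was bracketed from % inhibition at the two concentrations.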

[3] = biological target: Protein deacetylase HDAC6 (Homo sapiens, UniProt Q9UBN7); test: Inhibition of recombinant full length N-terminal GST-tagged human HDAC6 expressed in baculovirus expression system using fluorogenic substrate by fluorescence assay; summary of the method: as §4
Histone deacetylase 7 = Histone deacetylase 7 (Homo sapiens, UniProt Q8WUI4); test: Inhibition of recombinant N-terminal GST-tagged human HDAC7 (518 to end residues) expressed in baculovirus expression system using fluorogenic substrate by fluorescence assay; summary of the method: as §1
[4] = Antiproliferative activity against human PBMC assessed as reduction in cell viability after 70 hrs by Quanti-blue assay; type: cell-based
Summary of the method: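 QB fluorescence viability assay; hPBMCs purified by density centrifugation from purchased human blood, stored frozen, resuspended in RPMI-1640 with 10% heat-inactivated FBS, HEPES, pyruvate, non-essential amino acids and BME; seeded at 10^6 cells/mL. Compounds at 50 μM, 70 h plus 2 h with detection reagent; λex 530/λem 590 nm. Three independent repeats.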

Histone deacetylase 9 = Histone deacetylase 9 (Homo sapiens, UniProt Q9UKV0); test: Inhibition of recombinant C-terminal His-tagged human HDAC9 (604 to 1066 residues) expressed in baculovirus expression system using fluorogenic substrate by fluorescence assay; summary of the method: as §1
Histone deacetylase 4 = Histone deacetylase 4 (Homo sapiens, UniProt P56524); test: Inhibition of recombinant C-terminal His-tagged/N-terminal GST-tagged human HDAC4 (627 to 1084 residues) expressed in baculovirus expression system using fluorogenic substrate by fluorescence assay; summary of the method: as §1
Histone deacetylase 2 [5] = biological target: T1, Histone deacetylase 2 (Homo sapiens, UniProt Q92769); test: Inhibition of recombinant full length C-terminal His-tagged human HDAC2 expressed in baculovirus expression system using fluorogenic substrate by fluorescence assay
Histone deacetylase 5 = Histone deacetylase 5 (Homo sapiens, UniProt Q9UQL6); test: Inhibition of recombinant C-terminal His-tagged human HDAC5 catalytic domain (656 to 1122 residues) expressed in baculovirus expression system using fluorogenic substrate by fluorescence assay; summary of the method: as §1
MCF7 = test: Antiproliferative activity against human MCF7 cells assessed as reduction in cell viability after 72 hrs by MTS-PMS assay; details: MCF7, 72 h
[6] = biological target: Histone deacetylase 3/Nuclear receptor corepressor 2 (HDAC3/NCoR2) (Homo sapiens, UniProt O15379); test: Inhibition of recombinant full length C-terminal His-tagged human HDAC3/GST-tagged human Ncor2 (395 to 489 residues) expressed in baculovirus expression system using fluorogenic substrate by fluorescence assay; summary of the method: as §4
Histone deacetylase 1 = Histone deacetylase 1 (Homo sapiens, UniProt Q13547); test: Inhibition of recombinant full length C-terminal FLAG-tagged/C-terminal His-tagged human HDAC1 using fluorogenic substrate by fluorescence assay; summary of the method: as §4
Histone deacetylase 2 [7] = biological target: T1, Histone deacetylase 2; test: Inhibition of full length recombinant human HDAC2 expressed in baculovirus expression system using fluorogenic peptide RHKK(Ac) as substrate by fluorescence assay
MDA-MB-231 = test: Antiproliferative activity against human MDA-MB-231 cells assessed as reduction in cell viability after 72 hrs by MTS-PMS assay; type: functional; details: MDA-MB-231, 72 h; summary of the method: as §2
[8] = biological target: NAD-dependent protein deacetylase sirtuin-1 (Homo sapiens) (UniProt Q96EB6); test: Inhibition of SIRT1 (unknown origin) at 10 uM
[9] = biological target: NAD-dependent protein deacetylase sirtuin-2 (Homo sapiens) (UniProt Q8IXJ6); test: Inhibition of SIRT2 (unknown origin) at 10 uM
[10] = biological target: T2, DNMT3B-DNMT3L complex (Homo sapiens) (UniProt Q9UBC3+Q9UJW3); test: Inhibition of DNMT3B/3L (unknown origin) at 10 uM; type: protein-complex assay
[11] = biological target: T2, DNMT3B-DNMT3L complex (Homo sapiens); test: Inhibition of DNMT3B/3L (unknown origin) at 5 uM; type: protein-complex assay
[12] = biological target: T3, DNMT3A2/3L complex (Homo sapiens) (UniProt Q9Y6K1+Q9UJW3); test: Inhibition of DNMT3A/3L (unknown origin) at 5 uM; type: protein-complex assay
[13] = biological target: T3, DNMT3A2/3L complex (Homo sapiens); test: Inhibition of DNMT3A/3L (unknown origin) at 10 uM; type: protein-complex assay
[14] = biological target: NAD-dependent protein deacetylase sirtuin-2 (Homo sapiens) (UniProt Q8IXJ6); test: Inhibition of SIRT2 (unknown origin) at 5 uM
[15] = biological target: NAD-dependent protein deacylase sirtuin-5, mitochondrial (Homo sapiens) (UniProt Q9NXA8); test: Inhibition of SIRT5 (unknown origin) at 5 to 10 uM
[16] = biological target: NAD-dependent protein deacetylase sirtuin-1 (Homo sapiens) (UniProt Q96EB6); test: Inhibition of SIRT1 (unknown origin) at 5 uM
[17] = biological target: NAD-dependent protein deacetylase sirtuin-3, mitochondrial (Homo sapiens) (UniProt Q9NTG7); test: Inhibition of SIRT3 (unknown origin) at 5 uM
[18] = biological target: DNA (cytosine-5)-methyltransferase 1 (Homo sapiens) (UniProt P26358); test: Inhibition of DNMT1 (unknown origin) at 5 uM
[19] = biological target: NAD-dependent protein deacetylase sirtuin-3, mitochondrial (Homo sapiens) (UniProt Q9NTG7); test: Inhibition of SIRT3 (unknown origin) at 10 uM
[20] = biological target: DNA (cytosine-5)-methyltransferase 1 (Homo sapiens) (UniProt P26358); test: Inhibition of DNMT1 (unknown origin) at 10 uM

T1 sequence (Q92769 whole entry, the tested form may be a part): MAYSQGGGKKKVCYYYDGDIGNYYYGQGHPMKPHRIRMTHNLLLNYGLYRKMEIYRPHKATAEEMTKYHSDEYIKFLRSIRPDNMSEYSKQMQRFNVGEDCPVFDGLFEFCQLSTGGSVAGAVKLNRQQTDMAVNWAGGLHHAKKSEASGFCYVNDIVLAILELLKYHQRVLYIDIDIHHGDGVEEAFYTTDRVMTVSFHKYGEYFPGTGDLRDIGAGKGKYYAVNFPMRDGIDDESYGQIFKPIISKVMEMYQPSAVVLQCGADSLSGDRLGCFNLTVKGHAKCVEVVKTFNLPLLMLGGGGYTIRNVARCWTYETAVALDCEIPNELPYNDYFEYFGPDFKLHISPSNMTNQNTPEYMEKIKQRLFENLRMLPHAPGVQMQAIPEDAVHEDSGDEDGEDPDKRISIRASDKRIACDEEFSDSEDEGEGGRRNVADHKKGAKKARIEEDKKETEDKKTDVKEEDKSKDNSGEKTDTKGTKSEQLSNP
Chain of Histone deacetylase 5 (Q9UQL6 whole entry, the tested form may be a part): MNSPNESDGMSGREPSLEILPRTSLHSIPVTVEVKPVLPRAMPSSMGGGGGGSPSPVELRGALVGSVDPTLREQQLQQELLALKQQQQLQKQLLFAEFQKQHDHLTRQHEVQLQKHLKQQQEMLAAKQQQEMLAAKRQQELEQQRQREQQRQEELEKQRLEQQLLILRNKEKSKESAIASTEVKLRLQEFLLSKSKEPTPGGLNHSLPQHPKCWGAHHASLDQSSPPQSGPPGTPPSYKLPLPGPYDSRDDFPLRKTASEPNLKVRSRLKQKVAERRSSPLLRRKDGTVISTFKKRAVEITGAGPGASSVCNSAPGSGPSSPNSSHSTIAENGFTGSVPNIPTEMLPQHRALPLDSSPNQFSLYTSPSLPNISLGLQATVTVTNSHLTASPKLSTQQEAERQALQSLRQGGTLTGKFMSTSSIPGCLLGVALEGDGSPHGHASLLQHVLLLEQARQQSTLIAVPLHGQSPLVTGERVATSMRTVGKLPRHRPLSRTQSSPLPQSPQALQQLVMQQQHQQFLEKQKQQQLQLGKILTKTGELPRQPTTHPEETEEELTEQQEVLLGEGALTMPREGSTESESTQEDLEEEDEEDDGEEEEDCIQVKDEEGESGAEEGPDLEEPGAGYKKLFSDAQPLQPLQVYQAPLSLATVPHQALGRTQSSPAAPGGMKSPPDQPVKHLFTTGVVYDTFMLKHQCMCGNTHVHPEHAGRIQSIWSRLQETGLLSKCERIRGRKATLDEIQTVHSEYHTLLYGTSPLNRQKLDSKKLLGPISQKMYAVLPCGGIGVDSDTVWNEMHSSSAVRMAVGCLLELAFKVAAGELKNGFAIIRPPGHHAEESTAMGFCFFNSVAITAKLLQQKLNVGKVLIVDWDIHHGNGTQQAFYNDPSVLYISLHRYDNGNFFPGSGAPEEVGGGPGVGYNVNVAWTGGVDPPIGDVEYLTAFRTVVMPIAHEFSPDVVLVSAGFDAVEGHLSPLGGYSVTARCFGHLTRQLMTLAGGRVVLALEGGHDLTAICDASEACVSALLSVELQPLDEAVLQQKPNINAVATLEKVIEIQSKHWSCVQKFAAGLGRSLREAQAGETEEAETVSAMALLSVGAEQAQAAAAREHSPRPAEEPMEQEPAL
Chain of DNA (cytosine-5)-methyltransferase 1 (Homo sapiens) (P26358 whole entry): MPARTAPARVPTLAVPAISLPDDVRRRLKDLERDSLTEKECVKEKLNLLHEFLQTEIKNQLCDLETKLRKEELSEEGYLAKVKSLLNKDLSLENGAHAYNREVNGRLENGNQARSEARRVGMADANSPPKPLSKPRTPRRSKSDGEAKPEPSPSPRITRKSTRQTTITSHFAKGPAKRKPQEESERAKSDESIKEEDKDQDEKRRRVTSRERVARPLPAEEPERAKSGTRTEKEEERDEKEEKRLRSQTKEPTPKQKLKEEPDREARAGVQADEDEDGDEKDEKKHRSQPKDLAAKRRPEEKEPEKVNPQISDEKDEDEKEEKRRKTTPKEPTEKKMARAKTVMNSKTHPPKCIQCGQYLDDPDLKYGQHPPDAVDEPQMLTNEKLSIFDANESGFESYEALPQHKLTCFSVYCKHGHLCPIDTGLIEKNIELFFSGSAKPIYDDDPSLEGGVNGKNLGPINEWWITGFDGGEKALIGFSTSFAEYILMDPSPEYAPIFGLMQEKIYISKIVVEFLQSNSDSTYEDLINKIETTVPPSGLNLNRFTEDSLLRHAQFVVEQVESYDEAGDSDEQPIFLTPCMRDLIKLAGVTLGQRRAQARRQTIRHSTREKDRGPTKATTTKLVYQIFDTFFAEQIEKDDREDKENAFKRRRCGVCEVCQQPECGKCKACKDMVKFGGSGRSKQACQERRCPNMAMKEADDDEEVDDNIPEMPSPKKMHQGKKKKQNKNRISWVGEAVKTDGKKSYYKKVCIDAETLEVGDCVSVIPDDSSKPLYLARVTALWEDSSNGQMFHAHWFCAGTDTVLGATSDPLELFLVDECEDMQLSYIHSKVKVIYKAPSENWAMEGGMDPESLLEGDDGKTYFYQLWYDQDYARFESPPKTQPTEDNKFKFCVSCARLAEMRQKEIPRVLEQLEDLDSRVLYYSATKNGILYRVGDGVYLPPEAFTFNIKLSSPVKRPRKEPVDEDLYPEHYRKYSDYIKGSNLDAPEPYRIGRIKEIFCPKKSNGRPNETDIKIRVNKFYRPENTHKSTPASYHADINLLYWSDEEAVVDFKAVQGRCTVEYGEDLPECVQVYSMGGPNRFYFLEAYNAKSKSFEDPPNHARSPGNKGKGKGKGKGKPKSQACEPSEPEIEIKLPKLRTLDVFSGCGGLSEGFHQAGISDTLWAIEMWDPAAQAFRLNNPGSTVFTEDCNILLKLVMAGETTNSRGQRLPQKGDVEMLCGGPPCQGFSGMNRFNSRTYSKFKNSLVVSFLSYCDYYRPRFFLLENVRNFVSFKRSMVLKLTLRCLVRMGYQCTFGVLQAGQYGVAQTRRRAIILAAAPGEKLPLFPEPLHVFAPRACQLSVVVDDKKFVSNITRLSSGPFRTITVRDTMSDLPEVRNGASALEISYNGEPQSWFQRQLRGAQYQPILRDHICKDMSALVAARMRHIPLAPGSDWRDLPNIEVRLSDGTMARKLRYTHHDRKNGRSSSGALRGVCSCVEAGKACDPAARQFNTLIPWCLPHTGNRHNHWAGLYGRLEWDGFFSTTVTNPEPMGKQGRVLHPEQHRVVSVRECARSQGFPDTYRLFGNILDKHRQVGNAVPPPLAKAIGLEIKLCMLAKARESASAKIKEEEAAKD
Chain of NAD-dependent protein deacetylase sirtuin-3, mitochondrial (Homo sapiens) (Q9NTG7 whole entry): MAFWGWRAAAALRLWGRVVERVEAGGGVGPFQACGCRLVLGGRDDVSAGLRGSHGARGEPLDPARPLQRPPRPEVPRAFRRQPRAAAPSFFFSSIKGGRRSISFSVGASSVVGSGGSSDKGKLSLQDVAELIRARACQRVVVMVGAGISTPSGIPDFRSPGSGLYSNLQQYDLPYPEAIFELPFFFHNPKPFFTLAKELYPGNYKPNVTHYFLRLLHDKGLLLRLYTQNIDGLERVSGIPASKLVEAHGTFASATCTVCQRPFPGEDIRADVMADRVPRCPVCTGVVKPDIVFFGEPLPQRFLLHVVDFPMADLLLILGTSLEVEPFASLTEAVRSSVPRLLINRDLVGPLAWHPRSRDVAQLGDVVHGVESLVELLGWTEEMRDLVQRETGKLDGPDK
Chain of Protein deacetylase HDAC6 (Q9UBN7 whole entry): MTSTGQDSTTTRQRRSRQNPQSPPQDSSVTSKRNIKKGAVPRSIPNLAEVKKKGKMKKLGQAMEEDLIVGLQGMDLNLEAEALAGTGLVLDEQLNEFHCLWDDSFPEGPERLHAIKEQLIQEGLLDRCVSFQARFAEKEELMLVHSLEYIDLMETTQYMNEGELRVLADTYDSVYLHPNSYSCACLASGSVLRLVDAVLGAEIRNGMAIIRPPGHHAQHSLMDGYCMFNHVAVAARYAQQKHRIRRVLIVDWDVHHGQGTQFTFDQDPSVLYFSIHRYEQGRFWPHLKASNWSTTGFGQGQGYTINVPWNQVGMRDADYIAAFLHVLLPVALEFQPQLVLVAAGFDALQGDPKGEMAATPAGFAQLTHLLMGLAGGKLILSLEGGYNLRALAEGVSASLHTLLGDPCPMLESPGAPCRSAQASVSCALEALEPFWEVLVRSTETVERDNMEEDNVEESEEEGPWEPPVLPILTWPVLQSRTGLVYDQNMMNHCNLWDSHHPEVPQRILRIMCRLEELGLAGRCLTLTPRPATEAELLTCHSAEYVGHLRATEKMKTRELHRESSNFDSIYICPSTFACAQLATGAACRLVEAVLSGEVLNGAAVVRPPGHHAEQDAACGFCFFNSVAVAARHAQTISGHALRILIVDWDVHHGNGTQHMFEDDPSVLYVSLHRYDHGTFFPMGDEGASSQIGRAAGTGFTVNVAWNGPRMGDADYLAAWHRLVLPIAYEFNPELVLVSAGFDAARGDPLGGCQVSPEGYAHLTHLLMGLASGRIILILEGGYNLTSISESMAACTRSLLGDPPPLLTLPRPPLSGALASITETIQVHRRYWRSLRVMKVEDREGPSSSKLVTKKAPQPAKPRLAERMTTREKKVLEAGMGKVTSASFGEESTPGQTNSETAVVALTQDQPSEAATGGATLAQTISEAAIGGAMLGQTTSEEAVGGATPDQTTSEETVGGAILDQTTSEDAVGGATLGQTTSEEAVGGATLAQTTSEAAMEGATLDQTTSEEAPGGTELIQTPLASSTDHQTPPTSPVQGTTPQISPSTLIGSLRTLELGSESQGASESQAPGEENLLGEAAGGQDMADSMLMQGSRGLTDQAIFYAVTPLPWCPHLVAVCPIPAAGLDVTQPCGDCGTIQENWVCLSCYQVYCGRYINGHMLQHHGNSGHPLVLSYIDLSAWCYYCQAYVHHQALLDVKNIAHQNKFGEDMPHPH

O=C(CCCC(=O)NCCc1ccccc1)NO
pIC50 (Histone deacetylase 8): 5.00 to 5.30
GI50 (HCT-116; Homo sapiens, HCT-116, 72 h): > 50 µM
Activity [1]: 113%
pIC50 (Histone deacetylase 11): 5.00 to 5.30
GI50 (HuT78; Homo sapiens, HuT78, 70 h): > 50 µM
GI50 (MOLT-4; Homo sapiens, MOLT-4, 70 h): > 50 µM
pIC50 [2]: 5.00 to 5.30
pIC50 [3]: > 5.30
pIC50 (Histone deacetylase 7): < 5.00
GI50 at 70 h [4]: > 50 µM
pIC50 (Histone deacetylase 9): 5.00 to 5.30
pIC50 (Histone deacetylase 4): 5.00 to 5.30
pIC50 (Histone deacetylase 2 [5]): 5.00 to 5.30
pIC50 (Histone deacetylase 5): < 5.00
GI50 (MCF7): > 50 µM
pIC50 [6]: 5.00 to 5.30
pIC50 (Histone deacetylase 1): 5.00 to 5.30
pIC50 (Histone deacetylase 2 [7]): < 6.00
GI50 (MDA-MB-231): > 50 µM

CCOC(=O)NCCCC(=O)NCCc1ccccc1
pIC50 (Histone deacetylase 8): 5.00 to 5.30
GI50 (HCT-116): > 50 µM and 17.2 µM
inhibition [8]: inactive
Activity [1]: 77%
pIC50 (Histone deacetylase 11): 5.00 to 5.30
inhibition [9]: inactive
GI50 (HuT78): 36 µM
GI50 (HuT78; Homo sapiens, HuT78, 70 h): > 50 µM
inhibition [10]: inactive
inhibition [11]: inactive
GI50 (MOLT-4): > 50 µM and 7.8 µM
inhibition [12]: inactive
inhibition [13]: inactive
pIC50 [2]: 5.00 to 5.30
pIC50 [3]: 5.00 to 5.30
pIC50 (Histone deacetylase 7): 5.00 to 5.30
GI50 at 70 h [4]: > 50 µM
pIC50 (Histone deacetylase 9): 5.00 to 5.30
inhibition [14]: inactive
pIC50 (Histone deacetylase 4): 5.00 to 5.30
inhibition [15]: inactive
pIC50 (Histone deacetylase 2 [5]): 5.00 to 5.30
pIC50 (Histone deacetylase 5): 5.00 to 5.30
inhibition [16]: inactive
GI50 (MCF7): > 50 µM
pIC50 [6]: 5.00 to 5.30
pIC50 (Histone deacetylase 1): 5.00 to 5.30
inhibition [17]: inactive
inhibition [18]: inactive
inhibition [19]: inactive
inhibition [20]: inactive
pIC50 (Histone deacetylase 2 [7]): < 6.00
GI50 (MDA-MB-231): > 50 µM
